Screening data: PubChem, several laboratories
This is a sample that favours compounds with a hit; in the whole collection about 2.2% have one here.
ASAP1 inh = inhibitors of human ASAP1 ArfGAP activity; inhibition, % at 16.5 µM; ASAP1-stimulated ARF1 GTP hydrolysis, GDP FP detection; actives 0.19% (n = 360,000); Q9ULH1; in the data active = inhibition above about 25%;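 also: 0% = vehicle with enzyme and substrate and 100% = no enzyme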
Granule exo inh = lytic granule exocytosis inhibition | inhibition, % at 10 µM | actives 0.66% (n = 360,000) | TALL-104 LAMP-1 surface exposure, flow cytometry; cells stimulated with thapsigargin and PMA;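 active = inhibition above about 55%, limit read from the data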
NRP1-CendR mod = NRP-1/CendR interaction modulation; O14786; FAM-RPARPAR peptide binding to NRP-1, fluorescence polarization; inhibition, % at 25 µM; actives 0.85% (n = 360,000); AID 602438;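 active = inhibition or corrected inhibition above about 18%, plus a signal ratio from 0.5 to 1.5, limit read from the data, passing the limit was not always enough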
Target sequence (O14786 whole entry, looked up): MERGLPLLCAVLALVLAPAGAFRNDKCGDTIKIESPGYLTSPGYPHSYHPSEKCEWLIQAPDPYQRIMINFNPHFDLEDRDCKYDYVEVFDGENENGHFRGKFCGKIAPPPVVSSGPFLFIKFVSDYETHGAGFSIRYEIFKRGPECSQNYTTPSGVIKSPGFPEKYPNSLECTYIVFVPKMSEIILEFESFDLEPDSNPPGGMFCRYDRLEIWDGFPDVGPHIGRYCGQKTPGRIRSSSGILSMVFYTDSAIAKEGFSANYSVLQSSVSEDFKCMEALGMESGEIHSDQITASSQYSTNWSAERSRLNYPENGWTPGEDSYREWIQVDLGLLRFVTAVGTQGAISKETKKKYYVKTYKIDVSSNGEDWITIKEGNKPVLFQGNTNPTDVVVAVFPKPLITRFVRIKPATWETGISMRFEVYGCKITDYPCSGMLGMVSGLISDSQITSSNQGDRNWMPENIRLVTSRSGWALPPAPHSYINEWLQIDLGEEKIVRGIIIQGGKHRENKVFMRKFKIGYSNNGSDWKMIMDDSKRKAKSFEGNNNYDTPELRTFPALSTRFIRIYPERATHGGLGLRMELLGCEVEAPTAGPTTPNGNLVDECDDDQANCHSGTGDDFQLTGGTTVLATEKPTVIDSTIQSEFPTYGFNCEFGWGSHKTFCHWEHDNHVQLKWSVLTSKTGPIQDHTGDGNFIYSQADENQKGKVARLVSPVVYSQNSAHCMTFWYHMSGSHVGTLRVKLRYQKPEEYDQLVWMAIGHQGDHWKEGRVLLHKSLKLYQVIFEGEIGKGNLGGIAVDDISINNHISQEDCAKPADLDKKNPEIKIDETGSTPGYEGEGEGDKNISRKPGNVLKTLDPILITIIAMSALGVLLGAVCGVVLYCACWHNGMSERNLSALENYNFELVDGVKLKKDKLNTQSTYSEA
ARFGAP1 inhibitor = inhibits rat ARF GTPase activating protein 1 | Q62848 | actives 0.26% (n = 360,000) | inhibition, % at 16.5 µM | Arfgap1-stimulated ARF1 GTP hydrolysis, GDP FP detection;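 active = inhibition above a per-plate limit, mean inhibition of low control wells plus 3 SD, cut at about 25% in these data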;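 also: 0% = DMSO wells with enzyme and 100% = wells lacking Arfgap1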
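Material: rat Arfgap1 catalytic domain, aa 1-136; also added: human ARF1(Δ1-17)-GTP substrate; compound dosing: one concentration, 16.5 µM, DMSO 1.26%; incubation: GTP hydrolysis reaction 2 h at 25 °C; measured by: Tracer-displacement fluorescence polarization with EDTA stop, 620/688 nm; evaluation: % inhibition from polarization; repeats: one replicate per compound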
V-ATPase pH = regulators of yeast V-ATPase proton transport. S. cerevisiae, pHLuorin cytosolic pH fluorescence. response, % at 10 µM. actives 0.37% (n = 350,000). AID 504577; in the data active = response mostly above about 7.3%, no sharp cut-off; inactive = mostly below about 5.4%; also: actives read high
* hit, by the source's call.

Screening O=C(CC(NC(=O)OCc1ccccc1)C(=O)O)OCc1ccccc1 (configuration not stated) returned ASAP1 inh -11, Granule exo inh -2, NRP1-CendR mod -5, ARFGAP1 inhibitor -2 and V-ATPase pH 5.
`COc1ccc(-c2n[nH]c(C)c2-c2cscn2)c(O)c1` gave ASAP1 inh -7, Granule exo inh 1, NRP1-CendR mod -1, ARFGAP1 inhibitor -2 and V-ATPase pH -1.
Screening O=C(Cn1ccc(NC(=O)OCc2ccccc2)nc1=O)NCc1ccc2[nH]ccc2c1 returned ASAP1 inh -2, Granule exo inh -4, NRP1-CendR mod 24*, ARFGAP1 inhibitor -4 and V-ATPase pH 5.
CN1C(=O)C2(Nc3ccccc3-c3nc4ccccc4n32)c2ccccc21 (configuration not stated) was read as ASAP1 inh 2, Granule exo inh 1, NRP1-CendR mod -18, ARFGAP1 inhibitor -3 and V-ATPase pH 0.
`C=CCOc1ccc(C(=O)Nc2ccccc2C(=O)NCc2cccnc2)cc1` gave ASAP1 inh 11, Granule exo inh -16, NRP1-CendR mod 8, ARFGAP1 inhibitor 8 and V-ATPase pH 1.
For CC(=O)Nc1c(I)c(C(=O)N[C@H]2C(O)O[C@H](CO)[C@@H](O)[C@@H]2O)c(I)c(N(C)C(C)=O)c1I (some centres not stated) the results were ASAP1 inh 9, Granule exo inh -2, NRP1-CendR mod -60, ARFGAP1 inhibitor 8 and V-ATPase pH 3.
For Clc1ccccc1C1Nc2cccc3cccc(c23)N1 the results were ASAP1 inh 15, Granule exo inh 8, NRP1-CendR mod 17, ARFGAP1 inhibitor 5 and V-ATPase pH 0.
Screening CCOC(=O)[C@@H]1[C@H]2COc3ccccc3[C@@H]2N2C(=O)N(c3cccc(Cl)c3)C(=O)[C@]12C returned ASAP1 inh 10, Granule exo inh -5, NRP1-CendR mod 28*, ARFGAP1 inhibitor 1 and V-ATPase pH -1.
COC(=O)C(O)(NC(=O)NC(C)=O)C(F)(F)F (configuration not stated) was read as ASAP1 inh 4, Granule exo inh 2, NRP1-CendR mod 8, ARFGAP1 inhibitor -5 and V-ATPase pH 14*.
CCOC(=O)/C(=C\Nc1cccc(OCc2ccccc2)c1)NC(=O)c1ccccc1 was read as ASAP1 inh -8 and ARFGAP1 inhibitor -4.
Screening Cc1ccc(C)c(COC(=O)CCN=C2NS(=O)(=O)c3ccccc32)c1 returned ASAP1 inh -7, Granule exo inh 3, NRP1-CendR mod -5, ARFGAP1 inhibitor 1 and V-ATPase pH -4.
Screening CCOC(=O)C1=NOC(Cn2cc(C#N)c(=O)n(C)c2=O)C1 (configuration not stated) returned ASAP1 inh -6, Granule exo inh 0, NRP1-CendR mod 36*, ARFGAP1 inhibitor 13 and V-ATPase pH 1.
`Cc1c(CC(=O)O)c(=O)oc2cc3occ(-c4ccccc4)c3cc12` gave ASAP1 inh 6, Granule exo inh 2, NRP1-CendR mod 44*, ARFGAP1 inhibitor -1 and V-ATPase pH -2.
`O=C(/C=C/c1cc[n+](CC(=O)c2ccc3cccc4c3c2CC4)cc1)c1ccc2cccc3c2c1CC3` gave Granule exo inh 70*, NRP1-CendR mod -54 and V-ATPase pH 0.
Screening CCOC(=O)[C@H]1[C@H]2COc3ccccc3[C@@H]2N2C(=O)c3cc(Cl)ccc3NC(=O)[C@@]12C returned ASAP1 inh -4, Granule exo inh 2, NRP1-CendR mod 23*, ARFGAP1 inhibitor 2 and V-ATPase pH -2.
Screening Oc1ccc(Br)cc1-c1cc(-c2ccccc2Cl)[nH]n1 returned ASAP1 inh 3, Granule exo inh 0, NRP1-CendR mod 0, ARFGAP1 inhibitor 8 and V-ATPase pH -3.
For O=C(O)c1ccc(NC(=O)c2cccc(S(=O)(=O)Nc3ccc(C(=O)O)cc3)c2)cc1 the results were ASAP1 inh -8, Granule exo inh -1, NRP1-CendR mod -32, ARFGAP1 inhibitor -15 and V-ATPase pH -1.
C=CCN1C(=O)c2n[nH]c(COC)c2C1c1ccc(Br)cc1 (configuration not stated) was read as ASAP1 inh 8 and ARFGAP1 inhibitor 4.
`O=C(/C=C\c1ccccc1)NCC(=O)N/N=C/c1ccc(O)cc1O` gave Granule exo inh -1, NRP1-CendR mod 0 and V-ATPase pH 12*.
COc1ccc(S(=O)(=O)N2CCCC(C(=O)N3CCN(Cc4ccccc4)CC3)C2)cc1Cl (configuration not stated) was read as ASAP1 inh -8, Granule exo inh 1, NRP1-CendR mod -2, ARFGAP1 inhibitor 1 and V-ATPase pH 4.
COc1ccc2c(c1)O[C@@]1(CCCC[C@@H]1C)CC2=O was read as ASAP1 inh -4, Granule exo inh -3, NRP1-CendR mod -5, ARFGAP1 inhibitor -2 and V-ATPase pH 0.
